# In paper PMC12722729 (Scientific Reports, 2025):
# Several values for one entry are separate records, joined by “and”; a condition that tells them apart may be missing. Equal values may be shown once. Read-outs that look alike come from different tables or passages of the source.
# What was measured:
# Jurkat cells [1] = assay: MTT cytotoxicity assay, Jurkat cells; type: cell-based, human; details: 24 h, read-out: IC50 for Jurkat cell proliferation
# Summary of the method: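 Jurkat E6-1 cells were grown in RPMI-1640 with L-glutamine, 10% FBS and 1% penicillin-streptomycin at 37 °C and 5% CO2. The test compound was diluted 1:2 serially in medium from a top concentration of 10 or 5 µM. Cells at a final 1 × 10⁶ cells/mL were exposed for 24 h. MTT was added (final 0.45 mg/mL) for 4 h at 37 °C, formazan was dissolved in DMSO, and OD was read at 570 nm. IC50 was taken as 50% growth inhibition. Three independent experiments, mean ± SEM.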
# WIL2-NS cells = assay: MTT cytotoxicity and selectivity index, WIL2-NS cells; type: cell-based, human; details: IC50 WIL2-NS compared to IC50 Jurkat
# Jurkat cells [2] = assay: Annexin V-FITC/propidium iodide labelling; type: cell-based, human; details: 24 h, each compound at its IC50, mean ± SEM
# Summary of the method: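 Cells were spun at 220 x g for 5 min at 4 °C and washed in chilled PBS. They were stained with Annexin V-FITC in binding buffer for 13 min at room temperature in the dark, then with PI for 2 min. Samples were diluted in binding buffer and analysed by flow cytometry.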
# Jurkat cells [3] = assay: NAC pre-treatment followed by Annexin V-FITC/PI; type: cell-based, human; details: 20 or 50 µM NAC 1 h, then OC2 at IC50 24 h
# K562 cells = details: cited from earlier work
# caspase-9 = assay: CaspGLOW active caspase staining, caspase-9; type: cell-based, human; details: Jurkat, OC2 at IC50, 2 and 4 h
# Summary of the method: (§1)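 Jurkat E6-1 cells in RPMI-1640 with 10% FBS at 1 × 10⁶ cells/mL were exposed to the test compound for 2 or 4 h. Cells were washed, resuspended in fresh medium and stained 1 h at 37 °C with a FITC-conjugated inhibitor: IETD-FMK (caspase-8), LEHD-FMK (caspase-9) or DEVD-FMK (caspase-3). After washing, cells were read by flow cytometry. Mean ± SEM of 3 replicates; ANOVA/Tukey versus untreated.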
# p21 = assay: Western blot, p21; type: cell-based, human; details: Jurkat, OC2 at IC50, 0.5-6 h
# Summary of the method: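 Jurkat cells at 1 × 10⁶ cells/mL were treated for 0.5 to 6 h, then washed in ice-cold PBS and lysed in RIPA buffer (spun 13500 rpm, 30 min, 4 °C). Protein was measured by Bradford assay and 25 µg per lane run on SDS-PAGE, then transferred to PVDF. Blots were blocked in 5% BSA/TBS-T for 1.5 h, given primary antibody overnight at 4 °C and HRP anti-rabbit for 1 h, then detected by ECL. β-actin served as loading control; band intensity is in arbitrary units, n = 3.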
# caspase-8 = assay: CaspGLOW active caspase staining, caspase-8; type: cell-based, human; details: Jurkat, OC2 at IC50, 2 and 4 h
# Summary of the method: as §1
# Jurkat cells [4] = assay: DHE staining, intracellular ROS; type: cell-based, human; details: OC2 at IC50, 1-6 h
# caspase-3 = assay: CaspGLOW active caspase staining, caspase-3; type: cell-based, human; details: Jurkat, OC2 at IC50, 4 h
# Summary of the method: as §1
# [5] = cited from earlier work
# Jurkat cells [6] = assay: Cell cycle checkpoint analysis; type: cell-based, human; details: OC2 at IC50, 2 and 4 h
# Jurkat cells [7] = assay: TMRE staining, mitochondrial membrane potential; type: cell-based, human
# cleaved-PARP = assay: Western blot, cleaved-PARP; type: cell-based, human; details: Jurkat, OC2 at IC50, 0.5-6 h
# Summary of the method: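 Jurkat cells (1 × 10⁶ cells/mL) were treated with the test compound at its IC50 for 0.5–6 h. Cells were washed in ice-cold PBS and lysed in RIPA, and lysates were cleared at 13500 rpm for 30 min at 4 °C; protein was measured by Bradford. 25 µg per lane was run on SDS-PAGE and transferred to PVDF. Membranes were blocked in 5% BSA/TBS-T for 1.5 h, given primary antibody overnight at 4 °C and HRP anti-rabbit for 1 h, and developed by ECL. β-actin served as loading control. Three independent replicates, arbitrary units, mean ± SEM.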
smiles,measurement,setting,value
"COc1cc([C@@H]2c3cc4c(cc3[C@@H](O[C@@H]3O[C@@H]5CO[C@@H](C)O[C@H]5[C@H](O)[C@H]3O)[C@H]3COC(=O)[C@H]23)OCO4)cc(OC)c1O [ETO, Etoposide, reference compound]",IC50,"Jurkat cells [1]; Homo sapiens, Jurkat",870 ± 60 nM
"CC(C)N(C(=S)[S][Sn]([S]C(=S)N(C(C)C)C(C)C)([c]1ccccc1)[c]1ccccc1)C(C)C [OC1, Diphenyltin(IV) diisopropyl dithiocarbamate]",Selectivity index (SI),WIL2-NS cells,0.37
same,Percentage of apoptotic events,Jurkat cells [2],68.1 ± 4.2%
same,IC50,"Jurkat cells [1]; MTT, mean ± S.E.M",7100 ± 600 nM
"CC(C)N(C(=S)[S][Sn]([c]1ccccc1)([c]1ccccc1)[c]1ccccc1)C(C)C [OC2, Triphenyltin(IV) diisopropyl dithiocarbamate]",Apoptotic cells after NAC pre-treatment,Jurkat cells [3],significantly decreased the number of apoptotic cells
same,"ROS levels, K562","K562 cells; IC50 dose, 6 h",substantial elevation in ROS levels (p < 0.05)
same,"Apoptotic cells, K562",K562 cells; at IC50 concentration,57.1 ± 4.5%
same,"Cell cycle progression, K562",K562 cells,blocking cell cycle progression at the S phase checkpoint
same,"Selectivity index (SI), K562 cells",K562 cells,1
same,IC50,"K562 cells; read-out: IC50 (inhibiting 50% of cell growth), K562 cells",550 nM
same,Cells with active caspase-9,caspase-9,steadily increased from 2 to 4 h post-treatment
same,Selectivity index (SI),WIL2-NS cells,5.5
same,Percentage of apoptotic events,Jurkat cells [2],55.6 ± 5.0% and 55% and 55.6 ± 4.95%
same,p21 protein expression,p21,statistically significant (p < 0.05) at later time points (4 and 6 h)
same,Caspase-8 activation,caspase-8,remained unchanged compared to the control up to 4 h
same,Intracellular ROS production,Jurkat cells [4],time-dependent increase in ROS production
same,Caspase-3 positive cells,caspase-3,significant increase in caspase-3 positive cells
same,Predicted CaCo2 permeability / intestinal absorption,[5]; ADMETlab prediction,might possess good intestinal absorption
same,Inhibition of major CYP450 enzymes (predicted),[5]; in silico,predicted not to inhibit any major CYP450 enzymes
same,Mutagenic and carcinogenic potential (predicted),[5]; in silico,may lack mutagenic and carcinogenic potential
same,P-gp substrate or inhibitor (predicted),[5]; in silico,unlikely to be a substrate or inhibitor of P-gp
same,Skin sensitization or liver injury (predicted),[5]; in silico,might not cause skin sensitization or liver injury
same,Cell cycle distribution,Jurkat cells [6],halted the Jurkat cell cycle in the G0/G1 phase
same,TMRE-negative cells (loss of ΔΨm),"Jurkat cells [7]; OC2 at IC50, 1 h",slight increase in TMRE-negative cells
same,TMRE-negative cells (loss of ΔΨm),"Jurkat cells [7]; OC2 at IC50, 2 h",33.0 ± 4.5%
same,TMRE-negative cells (loss of ΔΨm),"Jurkat cells [7]; OC2 at IC50, 4 h",37.4 ± 2.4%
same,TMRE-negative cells (loss of ΔΨm),"Jurkat cells [7]; OC2 at IC50, 6 h",43.2 ± 5.5%
same,Cleaved-PARP protein expression,cleaved-PARP,marked rise (p < 0.05) at 6 h
same,IC50,"Jurkat cells [1]; MTT, mean ± S.E.M",100 ± 10 nM
"C=CCN(CC=C)C(=S)[S][Sn]([S]C(=S)N(CC=C)CC=C)([c]1ccccc1)[c]1ccccc1 [OC3, Diphenyltin(IV) diallyl dithiocarbamate]",Selectivity index (SI),WIL2-NS cells,0.42
same,Percentage of apoptotic events,Jurkat cells [2],86.7 ± 2.9%
same,IC50,"Jurkat cells [1]; MTT, mean ± S.E.M",2800 ± 130 nM
"C=CCN(CC=C)C(=S)[S][Sn]([c]1ccccc1)([c]1ccccc1)[c]1ccccc1 [OC4, Triphenyltin(IV) diallyl dithiocarbamate]",Selectivity index (SI),WIL2-NS cells,1
same,Percentage of apoptotic events,Jurkat cells [2],84.5 ± 5.3%
same,IC50,"Jurkat cells [1]; MTT, mean ± S.E.M",200 ± 10 nM
"CCN(CC)C(=S)[S][Sn]([c]1ccccc1)([c]1ccccc1)[c]1ccccc1 [OC5, Triphenyltin(IV) diethyldithiocarbamate]",Selectivity index (SI),WIL2-NS cells,0.57
same,Percentage of apoptotic events,Jurkat cells [2],73.4 ± 4.8%
same,IC50,"Jurkat cells [1]; MTT, mean ± S.E.M",350 ± 10 nM
